These results are taken from ChEMBL document CHEMBL4513216, “Probing the Open Global Health Chemical Diversity Library for Multistage-Active Starting Points for Next-Generation Antimalarials” (ACS Infect Dis, 2020).

Molecules are shown by their SMILES.

The nature of the data set: Toxicity liver stage against HepG2, at 10uM. It counts as cell-based. Also on record: test concentration 10 uM, cell line HepG2-A16-CD81EGFP. Conditions: human, HepG2-A16-CD81EGFP cells; read-out: INHIBITION
A digest of the protocol:
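Uninfected HepG2-A16-CD81EGFP cells, 3 × 10^3 per well, 1536-well, plated on prespotted compound at 10 μM final, parasite-free screening media added to match infected plates; puromycin 10 μM positive, DMSO 0.5% negative; run in parallel with 48 h PbLuc assay at 37 °C, 5% CO2; viability by CellTiter-Glo luminescence, normalized to controls.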
For `Cc1nnc(SCCC(=O)N(C)Cc2c(F)cccc2Cl)[nH]1`, the cytotoxicity at 10 µM was 1.69%.
In the case of `CCCSCC(=O)Nc1ncn(CC(=O)N2CCCCCC2)n1`, the cytotoxicity at 10 µM is -3.91%.
Under `CN(C)[C@@H]1CCN(C(=O)c2ccccn2)[C@H]1Cc1cnn(C)c1` stands -70%; under `Cc1cc(S(=O)(=O)N2CCOCC2C#N)ccc1F` (stereo not given), 57.3%.
Regarding `Cc1nnc(SCCCNC(=O)Cc2ccc3c(c2)OCO3)s1`, the cytotoxicity at 10 µM was 7.75%.
`O=C(CCN1CCOC(C(F)(F)F)C1)NCc1ccc(Cl)cc1` (stereo not given): the cytotoxicity at 10 µM was -9.93%.
With `CC1CCCCN1c1nc2c(c(=O)[nH]1)CCN(Cc1ccc(O)cc1)C2` (stereo not given) the figure was 5.74%; with `Cc1cnc(-c2nc(C3CCCN(Cc4ccccc4C)C3)no2)cn1` (stereo not given), -2.33%; with `Cc1cc(NCCO)nc(N2CCCC2)c1C#N`, -7.02%.
Turning to `CN1Cc2c(C(=O)NCC3CCCO3)ncn2-c2ccccc2S1(=O)=O` (stereo not given), the cytotoxicity at 10 µM is -141%.
With `NC(=O)Nc1cccc(CNC(=O)CCCOCc2ccccc2)c1` the figure was -8.06%; with `O=C(CSc1ccncc1)N1CCC2(CC1)c1ccccc1CC2O` (stereo not given), -2.36%; with `Cc1cc2ccccc2n1CC(=O)NCC(=O)N1CCOCC1`, -7.7%.
Under `CN1CSC[C@H]1C(=O)N1CCN(Cc2cccc(F)c2)CC1` stands -6.92%.
`O=C(CCC1CCCCO1)NCc1cnn(-c2ccc(F)cc2F)c1` (stereo not given): the cytotoxicity at 10 µM was -11.4%.
On to `COCC(=O)NCc1nn(CCN2CCCC2)c(=O)c2ccccc12`, for which the cytotoxicity at 10 µM is -18.9%.
As to `Cc1cnn(CC(C)NCc2ccc(OCc3nccn3C)cc2)c1` (stereo not given), the cytotoxicity at 10 µM is -10.7%.
For the molecule `CCn1ncc2c1C(COCC1CC1)N(Cc1cnn(C)c1)CC2` (stereo not given), the cytotoxicity at 10 µM came to 8.98%.
On to `Cn1ccnc1Sc1ccc(N)cn1`, for which the cytotoxicity at 10 µM was found to be 3.08%.
Under `CCN(Cc1ccc2c(c1)OCCO2)C(=O)c1ccc(C)[nH]c1=O` stands -4.6%; under `O=c1oc2ccccc2n1CCCN1CCCC1c1ccc(O)cc1` (stereo not given), 7.87%; under `Cn1c(=NC(=O)CSCC(=O)Nc2nccs2)sc2ccccc21`, -1.81%.
As to `COc1ccnc(N2CCC(=O)N(CC3CC3)C(C(C)C)C2)n1` (stereo not given), the cytotoxicity at 10 µM worked out at 1.73%.
Under `Cc1n[nH]c(SCCNC2CCN(c3nc4ccccc4s3)CC2)n1` stands -6.92%.
Under `COc1ccccc1OCc1cc(C(=O)N2CCOCC2CO)n[nH]1` (stereo not given) stands -3.94%; under `O=C(NCC1CC1)C1CCC2(CCN(C(=O)c3ccoc3)CC2)O1` (stereo not given), 4.97%.
For `c1ccc(CCN2CCCC2c2cccc(Nc3nccs3)n2)cc1` (stereo not given), the cytotoxicity at 10 µM was determined as 8.91%.
For `CCCS(=O)(=O)N1CCN(c2cc(-n3cccc3)nc(C)n2)CC1`, the cytotoxicity at 10 µM was determined as 6.62%.
As for `O=C(c1cccc2c1OCO2)N1CCCC(n2cccn2)C1` (stereo not given), the cytotoxicity at 10 µM is -8.72%.
Under `CCOc1ccc(Cl)c(C(=O)N2CCN(C(=O)OC)CC2)n1` stands -6.33%; under `Cc1cc(C)nc(N2CCOC(C)(C(=O)N(C)C)C2)n1` (stereo not given), -3.04%.
On to `O=C(O)c1nc(SCc2ccccc2)ncc1Br`, for which the cytotoxicity at 10 µM worked out at 0.231%.
With `CC(=O)N(Cc1ncc(C)o1)C1CCN(Cc2nccn2C)C1` (stereo not given) the figure was 6.57%.
With `c1ccc(CNCC2Cn3nnc(-c4ccncc4)c3CO2)nc1` (stereo not given) the figure was -1.99%; with `CC(C)N1CC[C@H]2[C@H](C[C@@H](Cn3cccn3)N2c2nccs2)C1`, 3.28%; with `Cc1ccccc1C(=O)NCCC(=O)NS(=O)(=O)c1cccnc1`, -11.6%.
Under `CCN(CC)CCNC(=O)CCc1c(C)nn(-c2ccccc2Cl)c1C` stands -0.61%; under `COc1cc2c(cc1CNCc1cccnc1OC)OC(C)C2` (stereo not given), 3.67%.
On to `CCN(C(=O)c1cnc(-c2ccc3c(c2)OCO3)s1)C1CC1`, for which the cytotoxicity at 10 µM is -0.839%.
Under `FC(F)(F)CCc1ncnn1-c1ccc2c(c1)OCO2` stands -3.55%.
